This note sets out measurements from ChEMBL document CHEMBL1152251, “Preparation of (4,4-difluoro-1,2,3,4-tetrahydro-5H-1-benzazepin-5-ylidene)acetamide derivatives as novel arginine vasopressin V(2) receptor agonists” (Bioorg Med Chem, 2008).

SMILES strings stand for the structures. Activity calls are given as the source filed them. No cut-off for these calls is given here. Bounds are passed on as bounds.

One may read the Ki as a measure of affinity in units of concentration, obtained from inhibition or displacement. Broadly, the EC50 is the concentration needed to bring the measured effect to its halfway point.

Assay [1] addresses T1, Vasopressin V2 receptor (Homo sapiens, UniProt P30518). Kind of assay: Displacement of [3H]vasopressin from human vasopressin V2 receptor expressed in CHO cells by microplate scintillation counting. It counts as cell-based. For orientation: In a radioligand displacement assay an active substance lowers the binding of a labelled ligand.
The target of assay [2] is T1, Vasopressin V2 receptor. Nature of the assay: Agonist activity at human vasopressin V2 receptor expressed in CHO cells assessed as cAMP accumulation by HTRF assay. It counts as functional, cell-based. In a few lines:
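Cells kept in α-MEM with 10% FBS, penicillin/streptomycin and 0.1% amethopterin at 37 °C, 5% CO₂, grown to subconfluence, then serum-starved 24 h. Medium changed to α-MEM with 1 mmol/L IBMX and 0.1% BSA, compound added for 10 min at 37 °C. Lysis in PBS/0.2% Triton X-100, cAMP read by HTRF. Triplicate.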
(Changes in cAMP serve as a functional read-out for many G protein-coupled receptors.)

Assay [3] addresses T1, Vasopressin V2 receptor. Nature of the assay: Intrinsic activity at human vasopressin V2 receptor expressed in CHO cells assessed as cAMP accumulation by HTRF assay relative to arginine vasopressin. It counts as functional, cell-based.
For assay [4], the target named is Vasopressin V2 receptor (Rattus norvegicus, UniProt Q00788). Nature of the assay: Displacement of [3H]vasopressin from rat vasopressin V2 receptor expressed in CHO cells by microplate scintillation counting. It counts as cell-based.
Sequence of Vasopressin V2 receptor (Rattus norvegicus, UniProt Q00788) (Q00788 whole entry): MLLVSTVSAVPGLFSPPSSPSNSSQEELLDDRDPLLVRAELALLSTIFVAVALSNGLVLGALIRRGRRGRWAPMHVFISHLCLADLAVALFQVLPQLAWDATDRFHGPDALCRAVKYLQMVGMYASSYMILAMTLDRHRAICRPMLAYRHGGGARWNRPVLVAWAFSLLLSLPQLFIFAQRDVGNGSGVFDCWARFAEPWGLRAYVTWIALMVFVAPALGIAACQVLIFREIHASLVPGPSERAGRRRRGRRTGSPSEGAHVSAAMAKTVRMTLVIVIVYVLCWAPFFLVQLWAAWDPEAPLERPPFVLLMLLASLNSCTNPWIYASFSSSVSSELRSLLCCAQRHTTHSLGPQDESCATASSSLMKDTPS

T1 sequence (P30518 whole entry): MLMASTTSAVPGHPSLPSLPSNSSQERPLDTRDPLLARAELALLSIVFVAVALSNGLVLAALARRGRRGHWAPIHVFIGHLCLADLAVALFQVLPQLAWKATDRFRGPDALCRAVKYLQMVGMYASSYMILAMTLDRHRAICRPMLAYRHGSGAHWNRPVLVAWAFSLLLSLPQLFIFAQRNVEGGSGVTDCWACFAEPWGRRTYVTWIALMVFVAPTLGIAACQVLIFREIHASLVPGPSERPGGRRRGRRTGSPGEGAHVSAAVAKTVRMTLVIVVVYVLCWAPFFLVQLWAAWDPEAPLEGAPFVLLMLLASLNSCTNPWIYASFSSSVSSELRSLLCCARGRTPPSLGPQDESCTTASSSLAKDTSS

Regarding `CC(C)c1ccn(-c2ccc(C(=O)N3CCC(F)(F)/C(=C\C(=O)NCc4ccccn4)c4ccccc43)c(Cl)c2)n1`, at Vasopressin V2 receptor [1], the affinity, expressed as Ki, was 18 nM. Further, at Vasopressin V2 receptor [2], the half-maximal effective concentration (EC50) was greater than 10000 nM. Moreover, the Activity at Vasopressin V2 receptor [3] was 4.9%.

`CN1CCN(c2ccc(C(=O)N3CCC(F)(F)/C(=C\C(=O)NCc4ccccn4)c4ccccc43)c(Cl)c2)CC1` came in with a Ki on Vasopressin V2 receptor [1] of 170 nM. Further, on Vasopressin V2 receptor [2], the 50% effective concentration (EC50) was greater than 10000 nM. Besides, the Activity on Vasopressin V2 receptor [3] came out at 35.5%.

In turn, `CCc1ccn(-c2ccc(C(=O)N3CCC(F)(F)/C(=C\C(=O)NCc4ccccn4)c4ccccc43)c(Cl)c2)n1` registered a Ki at Vasopressin V2 receptor [1] of 21 nM. In addition, the EC50 on Vasopressin V2 receptor [2] was greater than 10000 nM. Besides, the Activity on Vasopressin V2 receptor [3] stood at 86.8%.

At Vasopressin V2 receptor [4], `Cc1ccn(-c2ccc(C(=O)N3CCC(F)(F)/C(=C\C(=O)NCc4ccccn4)c4ccccc43)c(Cl)c2)n1` yielded an inhibitory constant (Ki) of 19 nM. This counts as double-digit nanomolar.

As to `O=C(/C=C1/c2ccccc2N(C(=O)c2ccc(NC(=O)c3ccccc3-c3ccccc3)cc2)CCC1(F)F)NCc1ccccn1`, at Vasopressin V2 receptor [4], the affinity corresponds to a Ki of 0.4 nM. Also, the outcome at Vasopressin V2 receptor [2] was inactive.
